Several values for one entry are separate records, joined by “and”; a condition that tells them apart may be missing. Identical values can stand only once. Like-named read-outs stand apart in the source and are kept apart here.
How the values were obtained:
[1] = molecular target: T1, human M1R (Homo sapiens, UniProt P11229); conditions: cited from earlier work
T1 sequence (P11229 1-460): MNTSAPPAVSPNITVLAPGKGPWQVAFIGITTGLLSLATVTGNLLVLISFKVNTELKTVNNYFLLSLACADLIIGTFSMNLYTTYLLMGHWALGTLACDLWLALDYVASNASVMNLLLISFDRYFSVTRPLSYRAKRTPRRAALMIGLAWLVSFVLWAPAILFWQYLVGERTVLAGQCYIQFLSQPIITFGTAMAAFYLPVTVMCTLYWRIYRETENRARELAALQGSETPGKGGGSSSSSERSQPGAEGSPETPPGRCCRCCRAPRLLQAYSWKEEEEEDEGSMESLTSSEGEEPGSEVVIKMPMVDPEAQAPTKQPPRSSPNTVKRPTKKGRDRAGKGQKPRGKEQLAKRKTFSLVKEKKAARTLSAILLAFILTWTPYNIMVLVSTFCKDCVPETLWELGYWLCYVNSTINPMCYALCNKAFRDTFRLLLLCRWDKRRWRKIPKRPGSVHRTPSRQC

[2] = molecular target: T1, human M1R; assay type: binding; conditions: for Displacement of radioligand at M1Rs at highest concentration: 100 μM
[3] = cited from earlier work
[4] = molecular target: T2, human M1Rs (Homo sapiens, UniProt P11229); experiment: M1R phosphoinositide hydrolysis; assay type: cell-based
T2 sequence (P11229 1-460): T1 sequence (P11229 1-460)

[5] = molecular target: T3, human M2R (Homo sapiens, UniProt P08172); experiment: M2R cAMP signaling; assay type: cell-based
T3 sequence (P08172 1-466): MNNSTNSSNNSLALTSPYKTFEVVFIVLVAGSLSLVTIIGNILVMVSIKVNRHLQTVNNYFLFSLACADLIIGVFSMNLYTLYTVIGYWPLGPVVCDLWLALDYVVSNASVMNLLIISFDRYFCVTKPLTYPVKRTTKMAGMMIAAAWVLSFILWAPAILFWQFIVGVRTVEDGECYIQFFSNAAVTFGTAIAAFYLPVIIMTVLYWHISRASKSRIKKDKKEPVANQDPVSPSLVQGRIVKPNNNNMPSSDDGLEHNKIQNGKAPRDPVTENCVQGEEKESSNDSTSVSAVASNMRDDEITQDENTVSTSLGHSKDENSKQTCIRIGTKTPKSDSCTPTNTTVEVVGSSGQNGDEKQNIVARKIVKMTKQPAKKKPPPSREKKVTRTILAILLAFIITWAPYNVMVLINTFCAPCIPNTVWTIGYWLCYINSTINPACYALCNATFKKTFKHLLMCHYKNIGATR

[6] = molecular target: T3, human M2R; experiment: M2R β-arrestin recruitment; assay type: cell-based
[7] = molecular target: T3, human M2R; experiment: [3H]scopolamine radioligand competition binding at M2R; conditions: for Displacement of radioligand at M2Rs at highest concentration: 100 μM; for Displacement of radioligand at M2Rs at highest concentration / Ki: full dose-response competition binding; for Ki: read-out: Ki at M2Rs
[8] = tested on: human M1Rs, M2Rs, M3Rs, M4Rs, and M5Rs; experiment: Initial [3H]scopolamine displacement screen at each of the five MR subtypes; assay type: binding; conditions: screened at 1 and 10 μM
In short: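 HEK293 cells (passage <20), lipid-transfected with human M1–M5 receptor cDNA; membranes harvested ~48 h later and stored at -80 °C. […] Filtered on GF/B, washed with ice-cold 50 mM Tris pH 7.4, scintillation counted. Affinities estimated from these two concentrations; N=2.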

[9] = cited from earlier work; remark: listed apart in the source
[10] = tested on: NET; conditions: cited from earlier work
[11] = tested on: DAT; conditions: cited from earlier work
[12] = α-PVP confirmed as only stimulant responsible for intoxication; cited from earlier work
[13] = full dose-response competition binding

## CNC(C)C(=O)c1ccc(Br)cc1 (stereo not shown) [4-bromomethcathinone, reference compound]
[1]
  Affinity at M1Rs (initial experiments): nil affinity

## CCCCC(C(=O)c1ccc2c(c1)OCO2)N1CCCC1 (stereo not drawn) [MDPHP, 3,4-methylenedioxy-α-pyrrolidinohexiophenone]
[2]
  Estimated pKi at M1R: 5.44
[2]; read-out: Estimated Ki at M1Rs, estimated from 1 and 10 μM screens
  Ki: 3630 nM

## CCCCCC(C(=O)c1ccc2c(c1)OCO2)N1CCCC1 (stereo not drawn) [MDPHPP, 3,4-methylenedioxy-α-pyrrolidinoheptaphenone]
[2]
  Estimated pKi at M1R: 5.22

## CC(C(=O)c1ccc2c(c1)OCO2)N1CCCC1 (stereo not drawn) [MDPPP, 3,4-methylenedioxy-α-pyrrolidinopropiophenone]
[1]
  Affinity at M1Rs (initial experiments): nil affinity

## CCCC(C(=O)c1ccc2c(c1)OCO2)N1CCCC1 (stereo not shown) [MDPV, 3,4-methylenedioxypyrovalerone]
[2]
  Estimated pKi at M1R: 5.06
[3]
  Effect on mitochondrial activity and cellular membranes: not observed

## O=C1CCCN1CC#CCN1CCCC1 [oxotremorine, reference compound]
[4]
  EC80, IP1 production: 500 nM
[5]
  EC50: 28.8 nM
[5]; 10 μM forskolin
  EC80, decrease of forskolin-stimulated cAMP production: 130 nM
[6]; concentration used in antagonist tests
  EC80, β-arrestin recruitment: 10000 nM

## CCC(C(=O)c1ccccc1)N1CCCC1 (stereo not drawn) [α-PBP, α-pyrrolidinobutiophenone]
[7]
  Displacement of radioligand at M2Rs at highest concentration: less than 50%
[7]; interpolated
  Ki: 40000 nM
[2]; [13]
  Displacement of radioligand at M1Rs at highest concentration: less than 50%
[8]
  Displacement of 1 nM [3H]scopolamine from each of the MR subtypes: < 5%

## CCCCC(C(=O)c1ccccc1)N1CCCC1 (stereo not drawn) [α-PHP, α-pyrrolidinohexiophenone]
[9]; fatal cases, as high as
  Blood concentration, fatal cases: ≤ 2860 nM
[9]; male admitted to hospital after inhaling only α-PHP
  Blood concentration, non-fatal case: 1280 nM
[9]; patient admitted to hospital after taking α-PHP
  Serum concentration, non-fatal case: 710 nM
[4]; EC80 oxotremorine (500 nM)
  pKb, inhibition of M1R-IP1 production caused by oxotremorine: 5.86 ± 0.35
[4]; maximal effect lower than basal signaling
  Functional activity at M1R-inositol phosphate signaling pathway: inverse agonist activity
[4]; read-out: Kb, inhibition of M1R-IP1 production caused by oxotremorine, EC80 oxotremorine (500 nM)
  Kb: 1400 nM and 1380 nM
[7]; ratio of Ki values
  Fold increase in M2R affinity compared to α-PPP: 302 fold
[7]
  Ki: 251 nM
[5]
  pKb, inhibition of M2R stimulation by oxotremorine (cAMP): 6.92 ±0.03
[5]; maximal effect above forskolin alone
  Functional activity at M2R-cAMP signaling pathway: inverse agonist
[5]; read-out: Kb, inhibition of M2R stimulation by oxotremorine (cAMP)
  Kb: 120 nM
[2]; ratio of Ki values
  Fold increase in M1R affinity from α-PPP: 121 fold
[2]; read-out: Ki at M1Rs, full dose-response competition binding
  Ki: 1600 nM
[6]; EC80 oxotremorine (10 μM)
  pKb, inhibition of oxotremorine-stimulated β-arrestin recruitment: 6.30 ± 0.12
[6]; relative to basal signaling
  Functional activity at M2R-β-arrestin recruitment: inverse agonist
[10]
  Fold higher affinity at NET than α-PPP: 6 fold
[11]
  Fold higher affinity at DAT than α-PPP: 81 fold

## CC(C(=O)c1ccccc1)N1CCCC1 (stereo not drawn) [α-PPP, α-pyrrolidinopropiophenone]
[1]
  Affinity at M1Rs (initial experiments): nil affinity
[7]
  Displacement of radioligand at M2Rs at highest concentration: less than 50%
[2]; [13]
  Displacement of radioligand at M1Rs at highest concentration: less than 50%
[8]
  Displacement of 1 nM [3H]scopolamine from each of the MR subtypes: < 5%

## CCCCCCC(C(=O)c1ccccc1)N1CCCC1 (stereo not drawn) [α-PV9, α-pyrrolidinooctanophenone, reference compound]
[3]
  Effect on mitochondrial activity and cellular membranes: potently decreased mitochondrial activity and severely damaged cellular membranes

## CCCC(C(=O)c1ccccc1)N1CCCC1 (stereo not drawn) [α-PVP, α-pyrrolidinopentiophenone]
[9]; non-fatal cases, as high as
  Serum concentration, non-fatal cases: ≤ 2600 nM
[9]; postmortem cases, as high as
  Concentration, postmortem cases: ≤ 86000 nM
[12]
  Patients presenting with tachycardia: 80%
[7]; ratio of Ki values
  Fold increase in M2R affinity compared to α-PBP: 49 fold
  Fold increase in M2R affinity compared to α-PPP: 89 fold
[7]
  Ki: 824 nM

From article PMC7104417 (ACS chemical neuroscience, 2020)
